The record followed here is ChEMBL document CHEMBL1125681, “Specific anti-HIV-1 "acyclonucleosides" which cannot be phosphorylated: synthesis of some deoxy analogues of 1-[(2-hydroxyethoxy)methyl]-6-(phenylthio)thymine” (J Med Chem, 1991).

In assay [1] the test system is MT4. Description: Concentration of compound required to reduce the viability of mock infected MT-4 cells against HIV-1 by 50%. The format is functional. Particulars: Homo sapiens. In a few lines: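 Mock-infected MT-4 cells were exposed to the compound, and viability was measured. CC50 is the concentration that lowers the viability of these uninfected cells by 50%. Values are means (± standard deviation or range) from at least two separate experiments.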

For assay [2], the system named is MT4. In words: Concentration of compound required to achieve 50% protection of MT-4 cells against HIV-1 virus induced cytopathic effect. The class given is functional, cell-based. Particulars: Homo sapiens. In a few lines: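 HIV-1-infected MT-4 cells, scored for protection against virus-induced cytopathic effect. EC50 is the concentration protecting 50% of cells, given as the mean (± standard deviation or range) of at least two separate experiments.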

A short description of assay [3]: CC50/EC50 ratio expressed as selectivity index(SI). The format is functional. In a few lines: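 Ratio of two MT-4 values from this work. CC50 is the concentration that reduces the viability of mock-infected MT-4 cells by 50%. EC50 is the concentration giving 50% protection of HIV-1-infected MT-4 cells against virus cytopathic effect. Both are means (± standard deviation or range) of at least two separate experiments.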

On to `CCc1c(Sc2ccccc2)n(COCc2ccccc2)c(=O)[nH]c1=O`, for which half-maximal cytotoxicity in assay [1] (CC50) was put at 34 µM. In assay [2], this compound had a 50% effective concentration (EC50) of 0.0059 µM. The Ratio in assay [3] came to 5800.
Compound `Cc1cn([C@H]2C[C@H](N=[N+]=[N-])[C@@H](CO)O2)c(=O)[nH]c1=O` [ZIDOVUDINE] came in with an EC50 in assay [2] of 0.003 µM. Besides, in assay [3], the Ratio was 2600.
In the case of `Cc1c(Sc2ccccc2)n(COCc2ccccc2)c(=O)[nH]c1=O`, the CC50 in assay [1] amounted to 95 µM. The EC50 in assay [2] is 0.088 µM. Also, in assay [3], the Ratio came out at 1080.
In turn, `CCc1c(Sc2ccccc2)n(COCCO)c(=O)[nH]c1=O` showed an EC50 in assay [2] of 0.12 µM.
With `CCOCn1c(Sc2ccccc2)c(C)c(=O)[nH]c1=O`, the CC50 in assay [1] was 231 µM. Also, in assay [2], the EC50 stood at 0.33 µM. Moreover, the Ratio in assay [3] is 700.
On to `Cc1c(Sc2ccccc2)n(COCCO)c(=O)[nH]c1=O` [HEPT], for which, in assay [1], the CC50 is above 500 µM. For the same compound, the response in assay [2] was half-maximal at 6.5 µM (EC50). Also, in assay [3], the Ratio is above 77.
For `Cc1c(Sc2ccccc2)n(COCCF)c(=O)[nH]c1=O`, the CC50 in assay [1] was 209 µM. The EC50 in assay [2] amounted to 1.1 µM. Further, in assay [3], the Ratio is 190.
In assay [1], `Cc1c(Sc2ccccc2)n(COCCCl)c(=O)[nH]c1=O` gave a CC50 of 196 µM. The compound also displayed an EC50 in assay [2] of 1.5 µM. Besides, in assay [3], the Ratio was 131.
For `Cc1c(Sc2ccccc2)n(COCCN=[N+]=[N-])c(=O)[nH]c1=O` the same measures were 186 µM, 5.8 µM and 32.
The compound `CCOCn1c(Sc2ccccc2)c(CC)c(=O)[nH]c1=O` gave a CC50 in assay [1] of 161 µM. Also, the EC50 in assay [2] came out at 0.019 µM. The Ratio in assay [3] was determined as 8500.
For `Cc1c(Sc2ccccc2)n(COCCOCc2ccccc2)c(=O)[nH]c1=O` the same measures were 45 µM, above 20 µM and below 2.3.
Turning to `COCCOCn1c(Sc2ccccc2)c(C)c(=O)[nH]c1=O`, the CC50 in assay [1] is 299 µM. In assay [2], this compound gave a half-maximal effective concentration (EC50) of 8.7 µM. Moreover, the Ratio in assay [3] is 34.
